# HSF-1 act: HSF-1 activators, primary screen, NIH3T3-HGL cells, MG132 stress, luminescence, single point; NIH3T3-HGL HSF-1 luciferase reporter, 8 h; 100% = twice DMSO control signal; 1.7% of 300,000 active; AID 504408, 2011; activation, % at 9 µM;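 active means mean replicate activation of at least 50% with a set share of replicates each reaching 50%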;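 further: 0% = median of the neutral control wells and 100% = twice that signal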
# HKDC1 inhibitor: HKDC1 hexokinase inhibitors, primary screen, biochemical, fluorescence, uHTS | recombinant HKDC1, G6PDH/diaphorase resazurin coupled fluorescence | Q2TB90 | AID 493160, 2011 | 0.16% of 340,000 active | inhibition, % at 20 µM;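 active means inhibition above about 35% when tested at 20 µM, limit read from the data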;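 further: plate controls were DMSO wells with enzyme for no effect and DMSO wells lacking enzyme for full effect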
# Target sequence (Q2TB90 whole entry, looked up): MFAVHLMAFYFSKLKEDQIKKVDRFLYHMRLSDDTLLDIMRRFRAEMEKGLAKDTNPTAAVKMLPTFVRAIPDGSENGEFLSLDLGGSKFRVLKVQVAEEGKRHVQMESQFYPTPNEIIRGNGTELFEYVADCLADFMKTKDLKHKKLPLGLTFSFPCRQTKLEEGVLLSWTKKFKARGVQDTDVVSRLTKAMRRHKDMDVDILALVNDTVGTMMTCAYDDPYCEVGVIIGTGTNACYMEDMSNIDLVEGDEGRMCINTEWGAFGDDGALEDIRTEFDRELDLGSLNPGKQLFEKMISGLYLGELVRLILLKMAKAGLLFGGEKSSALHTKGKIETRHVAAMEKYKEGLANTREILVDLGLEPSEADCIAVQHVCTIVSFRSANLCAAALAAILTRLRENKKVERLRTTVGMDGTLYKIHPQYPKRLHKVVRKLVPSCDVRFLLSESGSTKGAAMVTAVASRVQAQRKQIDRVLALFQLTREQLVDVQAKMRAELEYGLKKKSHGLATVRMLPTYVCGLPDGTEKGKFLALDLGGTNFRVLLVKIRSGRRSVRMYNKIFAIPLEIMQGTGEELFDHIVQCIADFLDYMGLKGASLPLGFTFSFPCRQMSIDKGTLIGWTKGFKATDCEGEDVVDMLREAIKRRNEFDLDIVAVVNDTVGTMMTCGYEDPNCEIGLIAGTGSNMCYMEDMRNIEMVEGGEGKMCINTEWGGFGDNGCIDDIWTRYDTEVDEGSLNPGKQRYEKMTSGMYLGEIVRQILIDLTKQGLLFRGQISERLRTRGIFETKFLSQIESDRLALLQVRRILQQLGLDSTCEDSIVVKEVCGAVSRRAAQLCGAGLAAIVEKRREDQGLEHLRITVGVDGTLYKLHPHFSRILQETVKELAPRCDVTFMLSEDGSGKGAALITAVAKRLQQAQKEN
#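 Test system: recombinant HKDC1 (HK5) hexokinase enzyme, produced in-house / Doses: 20 µM test compound, 1% DMSO / Timing: 90 min, room temperature / Detection: G6PDH/diaphorase-coupled fluorescence, 1 mM NADP, 100 µM resazurin, 525/613 nm / Control set: DMSO wells with and without enzyme mix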
# HSF1 inhib: HSF1 inhibitors in luciferase reporter cells, primary screen, cell-based, NIH3T3, luminescence. 0.77% of 300,000 active. AID 2098, 2009. activity change, negative = inhibition, % at 7.5 µM (by protocol). NIH3T3-HGL HSE-luciferase, MG132-induced, luminescence 8 h; hits give low values;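 active means more than half of replicate wells show activity change below -50%, luminescence cut by over half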;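 further: luciferase reports HSF-1 transcriptional activity via heat shock element; 0% = median of DMSO wells and -100% = zero luminescence signal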
# Hsp70 activator: Hsp70 transcriptional activators, primary screen, cell-based, HeLa, Hsp70 promoter luciferase, luminescence, 10 µM; HeLa Hsp70 promoter luciferase reporter; scaled: vehicle 0, proteasome-inhibitor control 100%; activation, % at 10 µM; 0.04% of 200,000 active; AID 1203, 2008;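 active means activation above the mean across all tested compounds plus 3 SD, cutoff set per campaign, cut at about 5.5% in these data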;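 further: 100% = MG132 at 30 µM as the positive control and 0% = DMSO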
# HSP90 inh: HSP90 inhibitors, primary screen, cell lysate, luminescence | Rabbit reticulocyte lysate, luciferase refolding luminescence, 3 h | 0.91% of 290,000 active | Heat shock protein HSP 90 (rabbit reticulocyte lysate; luciferase refolding) | AID 1789, 2009 | inhibition, % at 5.6 µM;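 active means inhibition above the screen-wide mean plus 3 SD, computed separately per campaign, cut at about 16% in these data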;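 further: 0% = DMSO wells and 100% = 60 µM geldanamycin wells; inhibitors lower the luminescence because luciferase stays unfolded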
# TbHK1 inh: Trypanosoma brucei hexokinase 1 inhibitors, primary screen, biochemical, G6PDH-coupled NADH absorbance, MLSCN library. 0.11% of 220,000 active. inhibition, % at 10 µM. recombinant TbHK1, G6PDH-coupled NADH A340. hexokinase 1 [Trypanosoma brucei];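 active means inhibition of 50% or more in the single-dose primary screen; inactive means inhibition below 50%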
# Numbers without * were called inactive; · = no result given. Hits are enriched below; roughly 3.1% of the tested compounds scored in any of these assays.
SMILES,HSF-1 act,HKDC1 inhibitor,HSF1 inhib,Hsp70 activator,HSP90 inh,TbHK1 inh
CC(Oc1ccccc1Cl)C(=O)N(Cc1cccs1)C1CCS(=O)(=O)C1 (centres undefined),6,-2,0,·,-4,·
CC(=O)c1ccc(OCc2cc(C(=O)NCCc3ccc(Cl)cc3)no2)cc1,22,-5,15,·,-7,·
O=C(O)/C=C/c1ccc([N+](=O)[O-])o1,-3,17,8,0,-1,-18
CCCSc1cc(NCCOC(=O)CCC)c([N+](=O)[O-])c2nonc12,-1,7,-2,0,-6,-4
O=C(NCCc1ccccc1F)C1CCCN(c2nc3ccccc3s2)C1 (centres undefined),-1,5,3,·,-3,·
O=C(NCCCn1ccnc1)c1ccc(COc2ccccc2)o1,16,-6,1,·,·,·
CN(CC(=O)Nc1ccc(OC(F)(F)F)cc1)C(=O)Cc1c(Cl)cccc1Cl,19,0,-3,·,0,·
COc1ccc(-c2nc(-c3ccccn3)no2)cc1,-80,-9,-78*,-1,94*,-1
Cc1ccc(C)c2[nH]c(=O)c(CN(CC3CCCO3)C(=S)NCc3ccco3)cc12 (centres undefined),9,-2,9,·,-1,-4
Cc1ccccc1N1CCN(S(=O)(=O)Cc2ccccc2)CC1,52*,1,19,·,2,·
Cc1cccc(N2CCN(C(=O)CSCc3c(C)noc3C)CC2)c1C,54*,-2,9,0,0,-7
COc1ccc(O)c(C2=Nc3ccccc3N=C(c3cccs3)C2)c1,-72,-8,-63*,0,-5,22
Cc1ccc2c(c1)c(C)c(C)n2CC(O)Cn1nc(C)c(Br)c1C (centres undefined),57*,6,30,0,0,-8
Nc1ccc(C(=O)N/N=C\c2ccc(OC(=O)c3ccccc3Cl)cc2)cc1,1,-7,4,·,0,·
CC1C=Cc2ccccc2N1C(=O)c1ccccc1 (centres undefined),-70,-3,-63*,0,2,2
CCOC(=O)N/N=C/c1c(C)nn(-c2cccc(C(F)(F)F)c2)c1Cl,14,11,-2,0,2,-11
CC(C)CCN(C(=O)CNC(=O)c1cccs1)C(C(=O)NC1CCCCC1)c1cccnc1 (centres undefined),-76,-10,-70*,·,1,-5
C=CCn1c(=NC(=O)C2CC2)sc2cc(NC(C)=O)ccc21,-65,-2,-55*,0,-1,-25
COC(=O)[C@H](CC(C)C)N(Cc1ccccc1)S(=O)(=O)N(Cc1ccc(OC)cc1)[C@@H](CC(C)C)C(=O)OC,·,0,·,·,·,·
COc1ccc2nc(SCC(C)=O)c(C#N)cc2c1,84*,7,37,0,-6,-9
CCOC(=O)C1=CN(Cc2cccc(F)c2)S(=O)(=O)N(CC)C1c1ccc(F)c(Cl)c1 (centres undefined),·,2,·,·,·,·
COc1ccc(OCC(=O)Nc2ccc3c(c2)nc(CCN2CCCCC2)n3C)cc1,63*,8,40,·,-1,·
CC(=O)Nc1cccc(C(=O)OCC(=O)NC(=O)c2ccccc2)c1,4,0,-1,·,·,·
CC(CSc1nc2ccccc2s1)Cn1c(N2CCCC2)nc2c1c(=O)[nH]c(=O)n2C (centres undefined),56*,-1,22,0,0,5
C=CCN1CC(=O)N2C(c3ccccc3)c3[nH]c4ccccc4c3C[C@H]2C1=O (some centres undefined),17,5,1,·,-3,·
SMILES,HSF-1 act,HKDC1 inhibitor,HSF1 inhib,Hsp70 activator,HSP90 inh,TbHK1 inh
Cc1cc(SCc2ccc([N+](=O)[O-])cc2)nc(=O)[nH]1,69*,6,34,·,-1,·
COc1ccc(C(=O)CCC(=O)Nc2cccnc2)cc1OC,-23,-6,-9,·,2,·
Cc1cccc(C(=O)N2CCC(N3CCC(C(=O)N4CCOCC4)CC3)CC2)c1,1,-7,4,·,-4,·
CC(C)c1nnc(NC(=O)CCS(=O)(=O)c2nc(-c3cccs3)cc(C(F)(F)F)n2)s1,195*,4,149,0,4,3
CCCCCC(=O)c1c(C)[nH]c(C(=O)OCC)c1C,29,2,33,0,-2,-1
CC1OC(Nc2cccc3ccccc23)C(O)C(O)C1O (centres undefined),-96,17,-96*,0,1,35
COc1cc2c(cc1NC(=O)C(C)Sc1ccc(NC(C)=O)cc1)oc1ccccc12 (centres undefined),-68,1,-60*,0,2,-18
CC1C(=O)N2CCCc3cc(NC(=O)C(=O)NCc4ccccn4)cc1c32 (centres undefined),5,-4,0,·,·,·
CN(C)CCC1(C2=CCCC2)CC/C(=C/c2ccc(Cl)cc2)C1=O (centres undefined),9,16,9,·,·,·
COc1ccc(-c2nc3scc(-c4ccccc4)n3n2)cc1,121*,-1,62,0,-2,8
O=C(Cn1nnc(-c2cccs2)n1)NCc1ccco1,3,-13,1,0,-1,-5
COc1cc(COCC(O)CN2CCN(CCN3C(=O)c4cccc5cccc(c45)C3=O)CC2)cc(OC)c1OC (centres undefined),115*,-2,88,0,0,-82
COc1ccc(C2(C)NC(=O)N(CC(=O)Nc3ccc(Br)cc3F)C2=O)cc1OC (centres undefined),-2,1,2,·,0,·
Cc1cc(C)c2nc3s/c(=C/c4ccccc4)c(=O)n3c2c1,·,·,·,0,2,16
CSc1nsc(SCC(=O)Nc2ccc3c(c2)OCCO3)n1,55*,6,24,0,4,3
Cc1cc(C)nc(NC(=O)c2ccc3c(c2)OCO3)c1,12,·,19,0,1,4
Cc1nc(N2CCC(C)CC2)c2c(C)c(C(=O)Nc3ccc(C(F)(F)F)cc3)sc2n1,8,-3,3,1,0,-22
CN(C)/C=N/c1cnc(C(=O)c2ccc(Cl)cc2)n1C,62*,-6,30,0,0,-19
COC(=O)C1=C(C)Nc2c(c(=O)n(C)c(=O)n2C)C1c1cccc(O)c1 (centres undefined),-67,-5,-57*,·,-1,-26
CC(O)CSc1nc2c(c(=O)[nH]c(=O)n2C)n1Cc1ccccc1Cl (centres undefined),38,-5,8,·,2,·
CC(=O)n1c(-c2ccccc2)c(-c2ccccc2)n(C)c1=O,21,-5,3,·,·,·
COc1ccccc1N(C)S(=O)(=O)c1ccc(C(=O)Nc2ccc(C)cc2C)cc1,·,-2,·,·,·,·
COc1c([N+](=O)[O-])c(=O)oc2ccccc12,-79,-3,-72*,0,-3,-40

# Screening data (PubChem BioAssay)
